ChEMBL document CHEMBL1142158, “Antibacterial activity and mechanism of action of a novel anilinouracil-fluoroquinolone hybrid compound” (Antimicrob Agents Chemother, 2007)
In brackets after ≈: the same amount, converted by molar mass. Activity calls are given as the source filed them. No cut-off for these calls is given here.

How the values were obtained:
Streptococcus pneumoniae [1] = assay: Antibacterial activity against penicillin-resistant Streptococcus pneumoniae 700673; type: functional
Outline: (§1)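 Streptococci tested by CLSI broth microdilution in Mueller-Hinton broth with 5% defibrinated horse blood, log-phase inoculum at 1 x 10^5 CFU/ml. Incubated 37°C with shaking, 16 to 20 h, in 5% humidified CO2. Compounds at 1% DMSO final. MIC is the lowest concentration without growth by OD600. Quadruplicate; highest MIC reported.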

Staphylococcus aureus [2] = assay: Antibacterial activity against HB-EMAU-resistant and ciprofloxacin-resistant Staphylococcus aureus Smith; type: functional
Outline: (§2)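 Broth microdilution per CLSI with modified incubation. Log-phase cultures in cation-adjusted Mueller-Hinton broth, seeded at 1 x 10^5 CFU/ml. Compounds from DMSO stocks, 1% DMSO final. Incubated 37°C, 16 to 20 h, shaken. Growth read as OD600. MIC is the lowest concentration with no apparent growth. Run in quadruplicate; highest value reported.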

Bacillus subtilis [3] = assay: Inhibition of protein synthesis in Bacillus subtilis BD54; type: functional, organism-based
Outline: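 Log-phase B. subtilis BD54 in C plus 50 medium; compound in DMSO (5x or 1x MIC) and L-[4,5-3H]leucine added together at time zero; samples taken at intervals. Protein synthesis measured as TCA-precipitable radioactivity, compared with diluent-control incorporation.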

Bacillus cereus [4] = assay: Antibacterial activity against Bacillus cereus 4342; type: functional
Bacillus subtilis [5] = assay: Inhibition of RNA synthesis in Bacillus subtilis BD54; type: functional, organism-based
Outline: (§3)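 B. subtilis BD54 grown to log phase in C plus 50 medium; compound in DMSO added with [8-3H]adenine at time zero, at 5x or 1x MIC; samples over time. DNA = alkali-insensitive TCA-insoluble label; RNA = total TCA-insoluble minus DNA. Effect judged against diluent-control incorporation.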

Enterococcus faecalis [6] = assay: Antibacterial activity against vancomycin-resistant Enterococcus faecalis 51299; type: functional; outline: as §2
[7] = system: Stenotrophomonas maltophilia; assay: Antibacterial activity against Stenotrophomonas maltophilia 13637; type: functional
Enterococcus faecalis [8] = assay: Antibacterial activity against Enterococcus faecalis 29212; type: functional; outline: as §2
Staphylococcus aureus [9] = assay: Antibacterial activity against methicillin-resistant Staphylococcus aureus 1123; type: functional; outline: as §2
Enterococcus faecium [10] = assay: Antibacterial activity against vancomycin-resistant Enterococcus faecium B42762; type: functional; outline: as §2
Streptococcus pneumoniae [11] = assay: Antibacterial activity against penicillin-resistant Streptococcus pneumoniae 700677; type: functional; outline: as §1
Pseudomonas aeruginosa = assay: Antibacterial activity against Pseudomonas aeruginosa 27853; type: functional
Staphylococcus aureus [12] = assay: Antibacterial activity against Staphylococcus aureus Smith 13709; type: functional; outline: as §2
Enterococcus faecium [13] = assay: Antibacterial activity against vancomycin and linezolid-resistant Enterococcus faecium F118; type: functional; outline: as §2
[14] = Inhibition of Bacillus subtilis gyrase
Streptococcus pneumoniae [15] = assay: Antibacterial activity against penicillin-resistant Streptococcus pneumoniae 700671; type: functional; outline: as §1
Bacillus thuringiensis [16] = assay: Antibacterial activity against Bacillus thuringiensis 33679; type: functional
Escherichia coli [17] = assay: Antibacterial activity against Escherichia coli J53; type: functional
[18] = Inhibition of Bacillus subtilis topoisomerase 4
[19] = target: T1, DNA polymerase subunit gamma-1 (Homo sapiens, UniProt P54098); assay: Inhibition of human DNA polymerase gamma
T1 sequence (P54098 whole entry): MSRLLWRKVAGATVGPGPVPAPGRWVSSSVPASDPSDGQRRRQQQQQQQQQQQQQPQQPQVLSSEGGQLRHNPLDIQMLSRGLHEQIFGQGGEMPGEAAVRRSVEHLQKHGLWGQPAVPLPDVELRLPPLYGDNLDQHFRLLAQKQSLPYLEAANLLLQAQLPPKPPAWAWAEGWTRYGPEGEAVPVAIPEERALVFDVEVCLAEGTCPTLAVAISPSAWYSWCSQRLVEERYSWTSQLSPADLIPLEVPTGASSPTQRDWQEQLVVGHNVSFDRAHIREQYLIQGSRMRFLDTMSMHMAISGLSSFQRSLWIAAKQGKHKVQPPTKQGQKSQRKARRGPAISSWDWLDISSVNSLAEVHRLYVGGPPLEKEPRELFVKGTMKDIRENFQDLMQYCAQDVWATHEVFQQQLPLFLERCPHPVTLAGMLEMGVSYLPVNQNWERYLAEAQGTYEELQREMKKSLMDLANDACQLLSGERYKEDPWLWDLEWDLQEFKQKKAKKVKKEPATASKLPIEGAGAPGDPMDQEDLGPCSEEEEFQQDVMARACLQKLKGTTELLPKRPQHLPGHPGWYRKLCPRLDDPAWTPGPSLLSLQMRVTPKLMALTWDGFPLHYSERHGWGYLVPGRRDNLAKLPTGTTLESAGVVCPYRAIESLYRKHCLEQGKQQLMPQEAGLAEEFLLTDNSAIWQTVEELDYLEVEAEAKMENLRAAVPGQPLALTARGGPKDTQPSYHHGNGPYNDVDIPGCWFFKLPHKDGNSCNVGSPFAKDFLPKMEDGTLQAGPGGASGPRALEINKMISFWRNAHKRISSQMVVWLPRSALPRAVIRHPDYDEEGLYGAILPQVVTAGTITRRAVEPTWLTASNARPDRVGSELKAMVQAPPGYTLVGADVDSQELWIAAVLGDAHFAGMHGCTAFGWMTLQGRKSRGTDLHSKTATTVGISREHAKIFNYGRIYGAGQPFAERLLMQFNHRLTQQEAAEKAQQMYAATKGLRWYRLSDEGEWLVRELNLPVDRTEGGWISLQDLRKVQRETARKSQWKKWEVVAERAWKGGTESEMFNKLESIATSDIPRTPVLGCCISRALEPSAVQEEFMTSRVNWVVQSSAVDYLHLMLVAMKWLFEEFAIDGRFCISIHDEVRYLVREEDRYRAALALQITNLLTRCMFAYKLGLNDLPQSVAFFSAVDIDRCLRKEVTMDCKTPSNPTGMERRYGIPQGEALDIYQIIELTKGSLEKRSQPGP
Outline: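 Calf thymus pol alpha or human pol gamma, 0.025 to 0.06 U, added to compound dilutions in reaction mixture; 25 min at 37°C; stopped with ice-cold 10% TCA/10 mM pyrophosphate; precipitated [3H]DNA collected on filters and counted. Ki values for dGTP-competitive inhibitors obtained by truncated assay lacking dGTP.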

Staphylococcus aureus [20] = assay: Antibacterial activity against methicillin-resistant Staphylococcus aureus B42876; type: functional; outline: as §2
Enterococcus faecium [21] = assay: Antibacterial activity against Enterococcus faecium 19434; type: functional; outline: as §2
Staphylococcus aureus [22] = assay: Antibacterial activity against Staphylococcus aureus 1081; type: functional; outline: as §2
Streptococcus pyogenes = assay: Antibacterial activity against Streptococcus pyogenes 12344; type: functional
Staphylococcus aureus [23] = assay: Antibacterial activity against Staphylococcus aureus Smith in presence of 10% FCS; type: functional
Escherichia coli [24] = assay: Antibacterial activity against ciprofloxacin-resistant Escherichia coli XL1-Blue; type: functional; outline: as §2
Enterococcus faecalis [25] = assay: Antibacterial activity against vancomycin-resistant Enterococcus faecalis 700802; type: functional; outline: as §2
Enterococcus faecium [26] = assay: Antibacterial activity against vancomycin-resistant Enterococcus faecium 1644; type: functional; outline: as §2
Bacillus cereus [27] = assay: Antibacterial activity against Bacillus cereus 6464; type: functional
Staphylococcus aureus [28] = assay: Antibacterial activity against ciprofloxacin-resistant Staphylococcus aureus Smith; type: functional; outline: as §2
Streptococcus pneumoniae [29] = assay: Antibacterial activity against penicillin-resistant Streptococcus pneumoniae 700670; type: functional; outline: as §1
Staphylococcus aureus [30] = assay: Antibacterial activity against mupirocin-resistant Staphylococcus aureus 777; type: functional; outline: as §2
Staphylococcus aureus [31] = assay: Antibacterial activity against HB-EMAU-resistant Staphylococcus aureus Smith; type: functional; outline: as §2
Bacillus subtilis [32] = assay: Inhibition of DNA synthesis in Bacillus subtilis BD54; type: functional, organism-based; outline: as §3
Enterococcus faecalis [33] = assay: Antibacterial activity against vancomycin-resistant Enterococcus faecalis 51575; type: functional; outline: as §2
Staphylococcus aureus [34] = assay: Antibacterial activity against methicillin-resistant Staphylococcus aureus 1132; type: functional; outline: as §2
Staphylococcus aureus [35] = assay: Antibacterial activity against methicillin-resistant Staphylococcus aureus 1094; type: functional; outline: as §2
Staphylococcus aureus [36] = assay: Antibacterial activity against Staphylococcus aureus 25923; type: functional; outline: as §2
Klebsiella pneumoniae = assay: Antibacterial activity against Klebsiella pneumoniae 5657; type: functional
Staphylococcus aureus [37] = assay: Antibacterial activity against mupirocin-sensitive Staphylococcus aureus 2529; type: functional
[38] = Cytotoxicity against human MRC5 cells; type: cell-based
Outline: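 MRC-5 human diploid fibroblasts, 4 x 10^3 cells per well, exposed to compound from DMSO stock (final 1%) in minimal essential medium with 10% fetal calf serum for 72 h at 37°C beside a DMSO-only control.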

Streptococcus pneumoniae [39] = assay: Antibacterial activity against Streptococcus pneumoniae 49619; type: functional; outline: as §1
Streptococcus pneumoniae [40] = assay: Antibacterial activity against penicillin-resistant Streptococcus pneumoniae 700674; type: functional; outline: as §1
Bacillus thuringiensis [41] = assay: Antibacterial activity against Bacillus thuringiensis 10792; type: functional
Bacillus anthracis = assay: Antibacterial activity against Bacillus anthracis Sterne; type: functional
Bacillus subtilis [42] = assay: Antibacterial activity against Bacillus subtilis BD54; type: functional

With CCc1cc(Nc2cc(=O)n(CCCCO)c(=O)[nH]2)ccc1C the MIC (Streptococcus pneumoniae [1]) was 2.5 µg/mL (≈ 7.88 µM), the MIC (Staphylococcus aureus [2]) was over 80 µg/mL and the Activity (Bacillus subtilis [3]) was “inactive”. For the same compound, the MIC (Bacillus cereus [4]) was 1.25 µg/mL (≈ 3.94 µM), the Activity (Bacillus subtilis [5]) was “inactive” and the MIC (Enterococcus faecalis [6]) was 5 µg/mL (≈ 15.8 µM). For the same compound, the MIC [7] was over 80 µg/mL, the MIC (Enterococcus faecalis [8]) was 5 µg/mL (≈ 15.8 µM) and the MIC (Staphylococcus aureus [9]) was 5 µg/mL (≈ 15.8 µM). It also gave an MIC (Enterococcus faecium [10]) of 5 µg/mL (≈ 15.8 µM), an MIC (Streptococcus pneumoniae [11]) of 2.5 µg/mL (≈ 7.88 µM) and an MIC (Pseudomonas aeruginosa) of over 80 µg/mL. It also gave an MIC (Staphylococcus aureus [12]) of 5 µg/mL (≈ 15.8 µM), an MIC (Enterococcus faecium [13]) of 10 µg/mL (≈ 31.5 µM) and an IC50 [14] of over 500 µM. The MIC (Streptococcus pneumoniae [15]) was 2.5 µg/mL (≈ 7.88 µM), the MIC (Bacillus thuringiensis [16]) was 2.5 µg/mL (≈ 7.88 µM) and the MIC (Escherichia coli [17]) was over 80 µg/mL. It also gave an IC50 [18] of over 500 µM, a Ki [19] of over 1010 µM and an MIC (Staphylococcus aureus [20]) of 5 µg/mL (≈ 15.8 µM). For the same compound, the MIC (Enterococcus faecium [21]) was 5 µg/mL (≈ 15.8 µM), the MIC (Staphylococcus aureus [22]) was 5 µg/mL (≈ 15.8 µM) and the MIC (Streptococcus pyogenes) was 1.25 µg/mL (≈ 3.94 µM). It also gave an MIC (Staphylococcus aureus [23]) of 20 µg/mL, an MIC (Escherichia coli [24]) of over 80 µg/mL and an MIC (Enterococcus faecalis [25]) of 5 µg/mL (≈ 15.8 µM). For the same compound, the MIC (Enterococcus faecium [26]) was 2.5 µg/mL (≈ 7.88 µM), the MIC (Bacillus cereus [27]) was 1.25 µg/mL (≈ 3.94 µM) and the MIC (Staphylococcus aureus [28]) was 5 µg/mL (≈ 15.8 µM). The MIC (Streptococcus pneumoniae [29]) was 5 µg/mL (≈ 15.8 µM), the MIC (Staphylococcus aureus [30]) was 10 µg/mL (≈ 31.5 µM) and the MIC (Staphylococcus aureus [31]) was over 80 µg/mL. For the same compound, the Activity (Bacillus subtilis [32]) was “Active”, the MIC (Enterococcus faecalis [33]) was 5 µg/mL (≈ 15.8 µM) and the MIC (Staphylococcus aureus [34]) was 5 µg/mL (≈ 15.8 µM). The MIC (Staphylococcus aureus [35]) was 5 µg/mL (≈ 15.8 µM), the MIC (Staphylococcus aureus [36]) was 5 µg/mL (≈ 15.8 µM) and the MIC (Klebsiella pneumoniae) was over 80 µg/mL. For the same compound, the MIC (Staphylococcus aureus [37]) was 20 µg/mL (≈ 63 µM), the CC50 [38] was 46 µg/mL (≈ 145 µM) and the MIC (Streptococcus pneumoniae [39]) was 2.5 µg/mL (≈ 7.88 µM). It also gave an MIC (Streptococcus pneumoniae [40]) of 5 µg/mL (≈ 15.8 µM), an MIC (Bacillus thuringiensis [41]) of 1.25 µg/mL (≈ 3.94 µM) and an MIC (Bacillus anthracis) of 2.5 µg/mL (≈ 7.88 µM). For the same compound, the MIC (Bacillus subtilis [42]) was 1.25 µg/mL (≈ 3.94 µM).
